Screening data: PubChem, Johns Hopkins Ion Channel Center
KCNQ1 act = potentiates or activates the human KCNQ1 potassium channel; CHO-K1 KCNQ1, thallium flux FluxOR fluorescence; hits give high values; B-score at 10 µM; 0.35% of 310,000 active; AID 2648;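 active means fluorescence ratio B-score, a plate-corrected score, at least three library SD, with initial intensity B-score within 5 SD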
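System: CHO-K1 cells stably expressing KCNQ1 / Medium: assay buffer for compound exposure, DMSO matched across wells / Reagent: thallium- and potassium-containing depolarizing buffer / Compound: one concentration, matched DMSO / Incubation: 20 min compound pretreatment at room temperature / Measured by: kinetic FluxOR fluorescence, 10 s baseline plus 110 s post-stimulus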
KCNK3 inh = human KCNK3 channel inhibition, primary screen; CHO-KCNK3 thallium flux, FluxOR fluorescence; hits give low values; B-score at 10 µM; 0.84% of 340,000 active;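 active means B-score under library mean minus 4 SD, starting fluorescence ratio at most library mean plus 5 SD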;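 further: more negative B-score means stronger inhibition of thallium flux through KCNK3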
Target sequence (O14649 whole entry, looked up): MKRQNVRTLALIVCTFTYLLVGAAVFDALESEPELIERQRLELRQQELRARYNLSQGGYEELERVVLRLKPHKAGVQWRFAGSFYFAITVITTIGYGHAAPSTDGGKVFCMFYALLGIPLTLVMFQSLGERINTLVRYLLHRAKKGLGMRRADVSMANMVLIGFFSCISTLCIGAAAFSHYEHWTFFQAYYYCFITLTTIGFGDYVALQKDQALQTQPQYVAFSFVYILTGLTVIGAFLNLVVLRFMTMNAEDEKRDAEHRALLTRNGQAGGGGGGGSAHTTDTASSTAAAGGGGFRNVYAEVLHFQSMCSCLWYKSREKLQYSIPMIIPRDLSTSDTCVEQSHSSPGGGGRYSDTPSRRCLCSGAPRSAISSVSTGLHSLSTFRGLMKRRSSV
Kir21 block = inhibitors of mouse Kir2.1 inward-rectifier potassium channel; HEK293-Kir2.1, FluxOR thallium flux fluorescence; hits give low values; B-score at 10 µM; 0.85% of 310,000 active; AID 1672;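 active means fluorescence ratio B-score at or below minus 3 SD of library scores, with starting-brightness B-score within 2 SD, cut at about -4.2 in these data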;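 further: channel flux triggered by added potassium and thallium sulfate stimulus; B-score of peak minus minimum fluorescence over baseline after thallium stimulus; more negative B-score means stronger Kir2.1 block with less thallium influx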
hERG protect = hERG (human) protection from proarrhythmic block | Q12809 | 0.51% of 310,000 active | activation (rescue from dofetilide block), less the hit threshold, % at 10 µM | AID 1511 | CHO-hERG, FluxOR thallium flux, dofetilide IC70 present;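 active means activation above the mean of controls blocked by dofetilide plus 5 SD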;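 further: thallium influx through hERG after potassium depolarization seen as dye fluorescence rise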
KCNQ1 block = inhibitors of human KCNQ1 potassium channel; B-score at 10 µM; 1.3% of 310,000 active; CHO-K1 KCNQ1, FluxOR thallium flux fluorescence; hits give high values; P51787;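 active means compounds whose thallium flux B-score, printed positive for inhibition, exceeds three library SD while starting fluorescence stays within three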;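 further: channel opened by potassium depolarization with thallium stimulus after 20 min compound exposure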
KCNK9 inh = blocks the human KCNK9 two-pore domain potassium channel | Q9NPC2 | HEK293 KCNK9, FluxOR thallium flux fluorescence; hits give low values | B-score at 10 µM | 1.2% of 310,000 active;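 active means ratio B-score over 3 SD below the library mean, with starting fluorescence within 5 SD of its mean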;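 further: negative B-score means less thallium flux so channel inhibition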
KCNK9 inh conf = human KCNK9 inhibitor confirmation; shares compounds with KCNK9 inh; HEK293 KCNK9 cells, FluxOR thallium flux fluorescence; inhibition, % at 10 µM; 43% of 4,900 active; AID 492992;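 active means thallium signal inhibited by more than 5 SD of the compound-free buffer control wells, on both duplicate plates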;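 further: 0% = assay buffer control wells without compound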
Kir2-1 spec = mouse Kir2.1 off-target activity of KCNK9 modulators | shares compounds with KCNK9 inh | Kir2.1 cells, FluxOR thallium flux fluorescence | 4% of 4,900 active | inhibition, % at 10 µM | AID 492993;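 active means thallium signal drop more than 5 SD beyond the mean of the no-compound control wells, seen in both duplicate plates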;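 further: signal is fluorescence rise after thallium addition divided by baseline fluorescence; plate controls were assay buffer only for no effect and full block by chlorpromazine control for full effect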
KCNK9 uninduced = second check of KCNK9 modulator effects in non-induced HEK293 cells | shares compounds with KCNK9 inh | FluxOR thallium flux | inhibition, % at 10 µM | 40% of 4,900 active | AID 492997;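 active means thallium signal drop beyond 5 SD of the untreated control mean, on both duplicate plates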;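 further: plate controls were buffer only IC0 wells for no effect and SID17386958 at its maximal inhibitory level for full effect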
KCNK3 inh conf = confirmation of human KCNK3 two-pore domain potassium channel inhibitors | 99% of 2,400 active | ratio percent of control, % at 10 µM | shares compounds with KCNK3 inh | AID 651638 | CHO-KCNK3 thallium flux, FluxOR fluorescence; 0% buffer, 100% carvedilol maximal block;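 active means ratio percent of control, averaged over triplicates, above buffer control mean plus 5 SD, cut at about 64% in these data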;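 further: ratio is the fluorescence rise from min to max over baseline after thallium stimulus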
KCNK3 noninduced = KCNK3 inhibitor counter-screen hit in non-induced cells. thallium flux ratio (lower = more inhibition) at 10 µM. 40% of 2,400 active. non-induced KCNK3 parental cells, FluxOR thallium flux; hits give low values. shares compounds with KCNK3 inh. AID 651747;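 active means thallium flux ratio, averaged over three wells, more than 5 SD below the buffer control mean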;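 further: host cells are CHO cells without KCNK3 induction; ratio is peak minus trough fluorescence over baseline then normalized to buffer controls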
* marks the source's active call; other numbers are inactive results; ! = not active in a repeat. A selection: hits, their analogues and other compounds. The true share with any hit is near 3.8%.

O=c1cc(-c2ccccc2Cl)oc2ccc([N+](=O)[O-])c(O)c12 was read as KCNQ1 act inactive, KCNK3 inh inactive, Kir21 block -0.95, hERG protect -6, KCNQ1 block inactive and KCNK9 inh inactive.
`CC(=O)Nc1ccc(NC(=O)C(C)OC(=O)c2ccc3ccccc3n2)cc1` (centres undefined) gave KCNK3 inh inactive.
For COC(=O)C(Cc1ccccc1)NC(=O)CNS(=O)(=O)c1ccc(Br)cc1 (centres undefined) the results were KCNQ1 act inactive, KCNK3 inh inactive, Kir21 block -0.42, hERG protect -6, KCNQ1 block inactive and KCNK9 inh inactive.
Cc1ccc(C)c(CN2CCCN(Cc3cc(C)ccc3C)S2(=O)=O)c1 was read as KCNQ1 act inactive, KCNK3 inh -11*, Kir21 block 0.02, hERG protect -7, KCNQ1 block inactive, KCNK9 inh -19*, KCNK9 inh conf 76%*, Kir2-1 spec inactive, KCNK9 uninduced 41%*, KCNK3 inh conf 87* and KCNK3 noninduced inactive.
`O=C1c2ccccc2C(Nc2ccc3c(c2)OCCO3)N1c1ccccn1` (centres undefined) gave KCNQ1 act inactive, KCNK3 inh -9.6*, Kir21 block 2.5, hERG protect -10, KCNQ1 block inactive, KCNK9 inh -15*, KCNK9 inh conf 52%*, Kir2-1 spec inactive, KCNK9 uninduced 47%*, KCNK3 inh conf 103* and KCNK3 noninduced inactive.
`C=CCSc1nc(N)c(C(=O)Nc2ccccc2OC)cc1C(=O)Nc1ccccc1` gave KCNQ1 act inactive, KCNK3 inh -11*, Kir21 block 0.43, hERG protect -9, KCNQ1 block inactive, KCNK9 inh -8.7*, KCNK9 inh conf 27%*, Kir2-1 spec inactive, KCNK9 uninduced inactive, KCNK3 inh conf 107* and KCNK3 noninduced inactive.
COC(=O)C(C)N(C(=O)c1ccc(C(=O)c2ccccc2)cc1)c1c(C)cccc1C (centres undefined) was read as KCNQ1 act inactive, KCNK3 inh -11*, Kir21 block -2.8, hERG protect -4, KCNQ1 block inactive, KCNK9 inh -9*, KCNK9 inh conf 40%*, Kir2-1 spec inactive, KCNK9 uninduced 34%*, KCNK3 inh conf 92* and KCNK3 noninduced inactive.
For Cc1c(C(=O)N(CC(C)C)c2c(N)n(Cc3ccccc3)c(=O)[nH]c2=O)sc2nc3n(c(=O)c12)CCC3 the results were KCNQ1 act inactive, KCNK3 inh inactive, Kir21 block -0.59, hERG protect -19, KCNQ1 block inactive and KCNK9 inh inactive.
O=C(c1ccccc1)c1nc2ccccc2n(CCCn2c(=O)c(C(=O)c3ccccc3)nc3ccccc32)c1=O was read as KCNQ1 act inactive, KCNK3 inh inactive, Kir21 block -0.46, hERG protect -3, KCNQ1 block inactive, KCNK9 inh inactive, KCNK9 inh conf inactive, Kir2-1 spec inactive and KCNK9 uninduced inactive.
For c1coc(CN(Cc2ccco2)c2ncnc3c2oc2ccccc23)c1 the results were KCNQ1 act inactive, KCNK3 inh -12*, Kir21 block 0.05, hERG protect -9, KCNQ1 block inactive, KCNK9 inh -18*, KCNK9 inh conf 70%*, Kir2-1 spec inactive, KCNK9 uninduced inactive, KCNK3 inh conf 139* and KCNK3 noninduced 0.14*.
For CC(=O)Nc1cccc(C(=O)OCc2csc(CC(=O)Nc3ccccc3C)n2)c1 the results were KCNK3 inh inactive.
Screening CCCC(=O)Nc1nc(C)c(-c2csc(Nc3ccccc3OC)n2)s1 returned KCNQ1 act inactive, KCNK3 inh inactive, Kir21 block -0.06, hERG protect -14, KCNQ1 block inactive and KCNK9 inh inactive.
CC1CCC(C(C)C)C(OC(=O)Cn2c(-c3ccc(Br)cc3)[n+](C)c3ccccc32)C1 (centres undefined) was read as KCNQ1 act inactive, KCNK3 inh -16*, Kir21 block -15*, hERG protect -31, KCNQ1 block 10*, KCNK9 inh -13*!, KCNK9 inh conf 66%*, Kir2-1 spec 82%*, KCNK9 uninduced inactive, KCNK3 inh conf 132* and KCNK3 noninduced inactive.
Screening Cc1ccc2nc(-c3ccccc3)c(CN3CCSCC3)n2c1 returned KCNQ1 act inactive, KCNK3 inh inactive, Kir21 block 0.53, hERG protect -10, KCNQ1 block inactive and KCNK9 inh inactive.
`CSc1ccc(Cl)c(C(=O)NCCOc2cc(C(C)C)ccc2C)c1` gave KCNQ1 act inactive, KCNK3 inh -10*, Kir21 block 1.8, hERG protect -10, KCNQ1 block inactive, KCNK9 inh -20*, KCNK9 inh conf 72%*, Kir2-1 spec inactive, KCNK9 uninduced 38%*, KCNK3 inh conf 128* and KCNK3 noninduced 0.13*.
Screening CCCCn1c(NCc2ccccc2O)nc2ccccc21 returned KCNQ1 act inactive, KCNK3 inh inactive, Kir21 block 1.7, hERG protect -11, KCNQ1 block inactive and KCNK9 inh inactive.
Screening O=C(N/N=C/c1ccc(N2CCOCC2)cc1)c1ccccc1OCCOc1ccccc1 returned KCNQ1 act inactive, KCNK3 inh -11*, Kir21 block 1.6, hERG protect -7, KCNQ1 block 7*, KCNK9 inh -12*, KCNK9 inh conf 30%*, Kir2-1 spec inactive, KCNK9 uninduced 26%*, KCNK3 inh conf 101* and KCNK3 noninduced inactive.
`CSc1cccc(NC(N)=O)c1` gave KCNQ1 act inactive, KCNK3 inh inactive, Kir21 block -0.32, hERG protect -10, KCNQ1 block inactive and KCNK9 inh inactive.
O=S(=O)(c1ccc(Br)s1)N1CCC(Cc2ccccc2)CC1 was read as KCNQ1 act inactive, KCNK3 inh -9.1*, Kir21 block 0.89, hERG protect -19, KCNQ1 block inactive, KCNK9 inh inactive, KCNK9 inh conf inactive, Kir2-1 spec inactive, KCNK9 uninduced inactive, KCNK3 inh conf 100* and KCNK3 noninduced inactive.
`O=C1CC(c2cccs2)Sc2nc3ccccc3n21` (centres undefined) gave KCNQ1 act inactive, KCNK3 inh inactive, Kir21 block -0.18, hERG protect -4, KCNQ1 block inactive and KCNK9 inh inactive.
